Compound activity: PubChem BioAssay, Broad Institute
IDH1 R132H inh: inhibitors of human IDH1 R132H; IDH1 R132H reductase, diaphorase/resazurin fluorescence, 60 min; inhibition, % at 10 µM; hit rate 0.18% among 70,000; in the data active = inhibition above about 34%;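 also: 0% = DMSO and 100% = no enzyme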
Target sequence (O75874 whole entry R132H): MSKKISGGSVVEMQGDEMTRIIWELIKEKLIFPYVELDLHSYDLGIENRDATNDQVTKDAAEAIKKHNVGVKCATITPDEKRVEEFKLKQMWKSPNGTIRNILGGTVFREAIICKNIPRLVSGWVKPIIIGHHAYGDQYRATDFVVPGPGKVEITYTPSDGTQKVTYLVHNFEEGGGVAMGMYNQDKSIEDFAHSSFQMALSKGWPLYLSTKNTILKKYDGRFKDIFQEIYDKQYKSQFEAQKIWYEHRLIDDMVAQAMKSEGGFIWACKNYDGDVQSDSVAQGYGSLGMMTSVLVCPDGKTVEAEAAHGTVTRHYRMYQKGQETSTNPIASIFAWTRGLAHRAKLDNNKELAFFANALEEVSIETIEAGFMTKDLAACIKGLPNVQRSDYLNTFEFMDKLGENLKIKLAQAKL
T cruzi growth: blocks T. cruzi growth in NIH3T3 culture | hit rate 5.9% among 77,000 | AID 624255 | T. cruzi beta-gal in NIH3T3, GalScreen luminescence, 90 h | inhibition, % at 8.34 µM;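 active = mean inhibition above about 93%, with at least 55% of replicates each passing it, limit read from the data, passing the limit was not always enough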
Pf Dd2 inh: inhibitors of Plasmodium falciparum Dd2 growth | P. falciparum Dd2 growth, SYBR Green, 72 h; stronger effect = lower value | activity change, % at 10 µM | hit rate 2.3% among 94,000; in the data active = activity change below about -80%
GASC1 inh: KDM4C (human) demethylase inhibition. hit rate 0.15% among 96,000. GST-KDM4C 2-372, H3K9me3 peptide, LANCE TR-FRET. inhibition, % at 12.5 µM. AID 720574;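 active = mean replicate inhibition above about 25%, with at least 55% of replicates also reaching it, limit read from the data, passing the limit was not always enough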
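Material: GST-tagged GASC-1 (JMJD2C) catalytic fragment, aa 2-372 / Quantity: enzyme final amount 10 nM / Medium: HEPES buffer, pH 7.5, plus ascorbate / Doses: one test concentration per compound / Incubation: 30 min reaction, 60 min detection, RT / Measured by: LANCE TR-FRET / Read-out: inhibition from TR-FRET ratio decrease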
The depositor's hits bear a star; . = not tested or not shown; ! = not active in a repeat. Rows were chosen to be rich in hits. Some 5.8% of all compounds tested hit in one or more screens of this group.

SMILES	IDH1 R132H inh	T cruzi growth	Pf Dd2 inh	GASC1 inh
C[C@H]1CCCCO[C@H](CN(C)Cc2ccc(Cl)c(Cl)c2)[C@@H](C)CN([C@@H](C)CO)C(=O)c2cc(NC(=O)Cc3ccccc3)ccc2O1	.	68	-85*	1
Cc1noc(C)c1NC(=O)Nc1ccc2c(c1)C(=O)N([C@H](C)CO)C[C@@H](C)[C@@H](CN(C)S(C)(=O)=O)O2	.	94	-92*	0
C[C@@H]1CN([C@H](C)CO)C(=O)c2cccc(NC(=O)c3ccc(-c4nccs4)cc3)c2O[C@H]1CN(C)S(=O)(=O)c1cccs1	-4	4	-23	-1
C[C@@H]1CCCCO[C@@H](CN(C)C(=O)Nc2ccc3c(c2)OCO3)[C@@H](C)CN([C@H](C)CO)C(=O)c2cc(NC(=O)Nc3ccc(F)cc3)ccc2O1	1	37	8	1
COC(=O)C[C@@H]1C=C[C@@H](NS(=O)(=O)c2ccccc2F)[C@H](CO)O1	0	-82	14	0
C[C@H](CO)N1C[C@H](C)[C@H](CN(C)S(=O)(=O)c2cccc(F)c2)Oc2ncc(C#CC3CCCC3)cc2C1=O	0	100	-41	-2
C/C=C/c1ccc(C2[C@@H]3CN(C(=O)Nc4ccc(C(F)(F)F)cc4)C[C@H]2N3)cc1 (stereo partly drawn)	.	.	-82*!	1
CC(C)C#Cc1ccc([C@@H]2[C@@H](CO)N3CCCCN(C(=O)c4ccc5c(c4)OCO5)C[C@@H]23)cc1	.	84	-6	0
C=CCN1C(=O)[C@@]2(O[C@@H](CCn3cc(CCO)nn3)[C@H]([Si](C)(C)c3ccc(OC)cc3)[C@H]2C)c2cc(NC(=O)c3ccc(OC)cc3)ccc21	66*	.	.	.
C[C@H](CO)N1C[C@H](C)[C@@H](CN(C)C(=O)Nc2ccc3c(c2)OCO3)Oc2ccc(NC(=O)Nc3ccccc3)cc2CC1=O	0	-27	-83*	1
C[C@H]1CCCCO[C@H](CN(C)Cc2ccc(C(F)(F)F)cc2)[C@@H](C)CN([C@@H](C)CO)C(=O)c2cc(NC(=O)CCCN(C)C)ccc2O1	.	61	-86*	4
C[C@@H]1CN([C@H](C)CO)C(=O)c2cccc(NC(=O)CCCCCC(=O)Nc3ccccc3N)c2O[C@@H]1CN(C)Cc1ccc(Oc2ccccc2)cc1	0	.	-91*	1
CC(C)NC(=O)N1[C@H](C#N)[C@H](c2ccc(C#CC3CCCCC3)cc2)[C@@H]1CO	.	93	-81*	-4
C[C@@H]1CN([C@H](C)CO)S(=O)(=O)c2ccc(Br)cc2O[C@H]1CN(C)Cc1ccncc1	42*	95	-27	3
CC(C)NC(=O)Nc1cccc2c1O[C@H](CN(C)C(=O)Nc1ccc(C(F)(F)F)cc1)[C@@H](C)CN([C@H](C)CO)C2=O	.	27	0	-4
C/C=C/c1ccc([C@H]2[C@@H](CO)N(c3nc(C)c(C)s3)[C@@H]2CNCC(C)C)cc1	.	.	-96*	0
COc1ccccc1C#Cc1ccc([C@@H]2[C@@H](CO)N(C(=O)C3CCCC3)[C@H]2C#N)cc1	.	.	-88*	1
C[C@H](CO)N1C[C@H](C)[C@H](CN(C)C(=O)Nc2ccccc2)Oc2c(NC(=O)CCCCCC(=O)Nc3ccccc3N)cccc2C1=O	0	.	-58	-1
CCCNC(=O)[C@H]1[C@H](CO)[C@H]2Cn3c(ccc(C4=CCCCC4)c3=O)[C@@H]1N2Cc1cocn1	.	-11	6	2
C[C@@H]1CN([C@@H](C)CO)C(=O)Cc2cc(NS(=O)(=O)c3ccccc3)ccc2O[C@@H]1CN(C)Cc1ccc(C(=O)Nc2ccccc2N)cc1	0	42	-88*	-2
COc1ccccc1-c1ccc2c(c1)O[C@@H](CN(C)C)[C@@H](C)CN([C@@H](C)CO)S2(=O)=O	1	22	-24	2
C[C@H](CO)N1C[C@H](C)[C@H](CN(C)Cc2ccc(C(=O)Nc3ccccc3N)cc2)Oc2ccc(NC(=O)Cc3ccccc3)cc2C1=O	1	.	-84*	6
CNC[C@@H]1OCCCC[C@H](C)Oc2ccc(NS(=O)(=O)c3ccc(C)cc3)cc2C(=O)N([C@@H](C)CO)C[C@H]1C	.	78	23	-1
C[C@@H]1CCCCO[C@@H](CN(C)Cc2ccc3c(c2)OCO3)[C@@H](C)CN([C@@H](C)CO)C(=O)c2cc(NS(=O)(=O)c3cn(C)cn3)ccc2O1	8	21	-14	1
COc1ccc(NC(=O)Nc2cccc3c2O[C@H](CN(C)C)[C@@H](C)CN([C@H](C)CO)C3=O)cc1	0	.	-2	2
SMILES	IDH1 R132H inh	T cruzi growth	Pf Dd2 inh	GASC1 inh
Cc1ccc(S(=O)(=O)N(C)C[C@@H]2Oc3ccc(NC(=O)CCCCCC(=O)Nc4ccccc4N)cc3C(=O)N([C@@H](C)CO)C[C@@H]2C)cc1	0	.	-89*	6
COc1ccccc1CNC(=O)C[C@H]1CC[C@H]2[C@@H](COC[C@@H](O)CN2Cc2ccc3c(c2)OCO3)O1	.	18	4	-1
COc1ccc(S(=O)(=O)N(C)C[C@H]2OCCCC[C@H](C)Oc3ccc(NC(=O)Nc4cccc5ccccc45)cc3C(=O)N([C@@H](C)CO)C[C@H]2C)cc1	4	43	-83*	-1
Cc1ccccc1S(=O)(=O)N1[C@H](C#N)[C@@H](c2ccc(C#CC3CC3)cc2)[C@@H]1CO	.	74	-85*	0
COCC(=O)N1CC(=O)N2[C@H](CO)[C@H](c3ccc(C4=CCCC4)cc3)[C@@H]2C1	.	.	24	2
C[C@H](CO)N1C[C@H](C)[C@@H](CN(C)C(=O)Nc2cccc(C(F)(F)F)c2)OCc2ccccc2-c2c(n(C)c3ccccc23)C1=O	.	.	-86*	-2
C[C@@H]1CN([C@@H](C)CO)C(=O)Cc2cc(NC(=O)Nc3ccc(C(F)(F)F)cc3)ccc2O[C@@H]1CN(C)CC1CC1	.	70	-83*	-3
COc1ccc(S(=O)(=O)N(C)C[C@H]2OCCCC[C@@H](C)Oc3ccc(NC(=O)c4ccccc4)cc3C(=O)N([C@@H](C)CO)C[C@@H]2C)cc1	.	91	-83*	16
Cc1ccc(S(=O)(=O)Nc2c(C)[nH]c(=O)[nH]c2=O)cc1C	0	.	.	.
COc1ccc2c3c([nH]c2c1)[C@H](CO)N(CC1CC1)CC31CCN(Cc2ccccc2F)CC1	.	.	-85*	-2
C[C@H](CO)N1C[C@H](C)[C@@H](CN(C)C(=O)c2cccnc2)Oc2cc(/C=C/c3ccccc3)ccc2S1(=O)=O	0	38	-26	-3
C[C@@H]1CN([C@H](C)CO)C(=O)c2cc(NS(=O)(=O)c3ccc(F)cc3)ccc2O[C@@H]1CN(C)Cc1ccc(-c2ccccc2)cc1	-2	92	6	-2
CN1C(=O)c2cc(NC(=O)c3ccc(F)c(F)c3)ccc2OC[C@@H]2O[C@H](CC(=O)O)CC[C@H]21	.	8	3	-1
O=C(c1ccc(F)cc1)N1CCCCN2[C@H](CO)[C@@H](c3ccc(/C=C/c4ccccc4)cc3)[C@@H]2C1	.	72	1	-1
